Test results published in ChEMBL document CHEMBL2390833, “Elucidation of the pharmacophore of echinocystic acid, a new lead for blocking HCV entry” (Eur J Med Chem, 2013).

Tests used:
[1] = test system: Hepatitis C virus; test: Antiviral activity against Hepatitis C virus assessed as blockage of HCV pseudo paricle entry to human Hep3B cells at 1 uM after 72 hrs; assay type: functional, Hepacivirus hominis, Hep 3B2
[2] = test system: Vesicular stomatitis virus; test: Antiviral activity against Vesicular stomatitis virus assessed as blockage of VSV pseudo paricle entry to human Hep3B cells at 1 uM after 72 hrs; assay type: functional, Hep 3B2
[3] = test system: Hepatitis C virus; test: Antiviral activity against Hepatitis C virus assessed as blockage of HCV pseudo paricle entry to human Hep3B cells at 5 uM after 72 hrs; assay type: functional, Hepacivirus hominis, Hep 3B2
[4] = test system: Vesicular stomatitis virus; test: Antiviral activity against Vesicular stomatitis virus assessed as blockage of VSV pseudo paricle entry to human Hep3B cells at 5 uM after 72 hrs; assay type: functional, Hep 3B2
[5] = Hemolytic activity in rabbit RBC assessed as hemolysis after 60 mins by microtitre plate reader analysis; assay type: ADME, cell-based, Oryctolagus cuniculus; conditions: erythrocyte, 1 h
How it was run: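 Rabbit erythrocytes at 2% (5 × 10⁸ RBC/mL) in PBS, pH 7.4, exposed to serially diluted compounds for 60 min at 37 °C. Hemolysis was read as absorbance at 541 nm, and percentage hemolysis was calculated by the routine method.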

SMILES	Activity [1]	Activity [2]	Activity [3]	Activity [4]	Activity [5]
CC1(C)C[C@H]2C3=CC[C@@H]4[C@@]5(C)CC[C@H](O)C(C)(C)[C@@H]5CC[C@@]4(C)[C@]3(C)C[C@@H](O)[C@@]2(C(=O)O)C[C@@H]1O	-5.7%	20.7%	18.4%	33.2%	
CC1(C)CC[C@]2(C(=O)O)[C@H](O)C[C@]3(C)C(=CC[C@@H]4[C@@]5(C)CCC(=O)C(C)(C)[C@@H]5CC[C@]43C)[C@@H]2C1	7.5%	-2.5%	41.6%	13.6%	Non-toxic
CC1(C)C[C@H]2C3=CC[C@@H]4[C@@]5(C)[C@H](O)C[C@H](O)C(C)(C)[C@@H]5CC[C@@]4(C)[C@]3(C)C[C@@H](O)[C@@]23C[C@@H]1OC3=O	28.9%	1.8%	72.6%	19.2%	Non-toxic
CC1(C)CC[C@@]2(C(=O)O)C(=C3C=C[C@@H]4[C@@]5(C)CC[C@H](O)C(C)(C)[C@@H]5C[C@H](O)[C@@]4(C)[C@]3(C)C[C@H]2O)C1	22.2%	-13.7%	31.9%	-4.4%	
CC1(C)CC[C@@]2(C(=O)O)C(=C3C=C[C@@H]4[C@@]5(C)[C@H](O)C[C@H](O)C(C)(C)[C@@H]5CC[C@@]4(C)[C@]3(C)C[C@H]2O)C1	2.3%	-15.8%	26.3%	5.9%	
CC1(C)CC[C@]2(C(=O)O)[C@H](O)C[C@]3(C)C(=CC[C@@H]4[C@@]5(C)CC[C@H](O)C(C)(C)[C@@H]5CC[C@]43C)[C@H]2C1 [ECHINOCYSTIC ACID]	21.3%	-0.1%	75.5%	-0.1%	
CC1(C)CC[C@]2(C(=O)O)[C@H](O)C[C@]3(C)C(=CC[C@@H]4[C@@]5(C)[C@H](O)C[C@H](O)C(C)(C)[C@@H]5CC[C@]43C)[C@@H]2C1	14.3%	7.9%	35.2%	11.8%	Non-toxic
CC1(C)C(=O)CC[C@]2(C)[C@H]3CC=C4[C@@H]5C[C@](C)(CO)CC[C@]5(C(=O)O)[C@H](O)C[C@@]4(C)[C@]3(C)CC[C@@H]12	3.1%	-20%	-3.3%	10.7%	
CC1(C)C[C@H]2C3=CC[C@@H]4[C@@]5(C)CC[C@H](O)C(C)(C)[C@@H]5CC[C@@]4(C)[C@]3(C)C[C@@H](O)[C@@]23C[C@@H]1OC3=O	13.9%	-17.3%	31.9%	-12.1%	Non-toxic
CC1(C)CC[C@]2(C(=O)O)[C@H](O)C[C@]3(C)C(=CC[C@@H]4[C@@]5(C)CC[C@H](O)C(C)(C)[C@@H]5C[C@H](O)[C@]43C)[C@@H]2C1	30.4%	1.6%	53.5%	5.6%	Non-toxic
CC1(C)C[C@H]2C3=CC[C@@H]4[C@@]5(C)CC[C@H](O)C(C)(C)[C@@H]5[C@H](O)C[C@@]4(C)[C@]3(C)C[C@@H](O)[C@@]23C[C@@H]1OC3=O	-1%	-8.3%	4.7%	-24%	Non-toxic
CC1(C)[C@@H](O)CC[C@]2(C)[C@H]3CC=C4[C@@H]5C[C@](C)(CO)CC[C@]5(C(=O)O)[C@H](O)C[C@@]4(C)[C@]3(C)CC[C@@H]12	16.5%	-2.5%	36.5%	3.6%	Non-toxic
CC1(C)CC2=C3C=C[C@@H]4[C@@]5(C)CC[C@H](O)C(C)(C)[C@@H]5CC[C@@]4(C)[C@]3(C)C[C@@H](O)[C@@]23C[C@@H]1OC3=O	11.6%	-16.2%	31.7%	-10.3%	Non-toxic
